Article PMC7227796 (ACS chemical neuroscience, 2020)
Read-outs that look alike come from different tables or passages of the source.

What was measured:
native NMDA receptors = test: Radioligand binding at native NMDA receptors; design: species or system rat; conditions: rat synaptosomes, [3H]CGP-39653; for Ki: read-out: NMDA Ki, native iGluRs (synaptosomes)
Outline: (§1)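 Rat cortical synaptosomal membranes were labelled with 5 nM [3H]AMPA (AMPA), 5 nM [3H]KA (KA) or [3H]CGP39653 (NMDA). Test compound was run at 12–16 concentrations in triplicate, with three to six independent experiments. Cpm were fitted by nonlinear regression. Values are reported as pIC50 for AMPA and KA and as pKi for NMDA, each as mean with SEM.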

GluK3 = GluK3 (Rattus norvegicus, UniProt P42264); test: Radioligand binding at recombinant homomeric GluK3
Outline: (§2)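 Membranes from sf9 cells expressing rat homomeric GluK1, GluK2 or GluK3 were incubated in 50 mM Tris-HCl, pH 7.1, for 2 h at 4 °C. Radioligand was [3H]-(S)-NF608 for GluK1 and [3H]kainic acid for GluK2 and GluK3. Samples were filtered on GF/B, washed twice with ice-cold buffer, dried for 1 h at 70 °C and counted by scintillation. Ki came from 12–16-point triplicate curves. Single-point % specific binding is mean ± SD of three experiments, at 10 μM test compound where stated.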

native AMPA receptors = test: Radioligand binding at native AMPA receptors; conditions: rat synaptosomes, [3H]AMPA; for IC50: read-out: AMPA IC50, native iGluRs (synaptosomes)
Outline: as §1

GluK2 = GluK2 (Rattus norvegicus, UniProt P42260); test: Radioligand binding at recombinant homomeric GluK2; conditions: for GluK2 % specific binding (Table 5): mean ± SD, ligand concentration not given
Outline: as §2

native KA receptors = test: Radioligand binding at native KA receptors; conditions: rat synaptosomes, [3H]KA
Outline: as §1

GluK1 = GluK1 (Rattus norvegicus, UniProt P22756); test: Radioligand binding at recombinant homomeric GluK1
Outline: as §2

[1] = read-out: GluK3 Ki, cloned homomeric iGluRs, [3H]KA, mean ± SEM
[2] = read-out: GluK2 Ki, cloned homomeric iGluRs, [3H]KA, mean ± SEM

Chain of GluK3 (P42264 32-919): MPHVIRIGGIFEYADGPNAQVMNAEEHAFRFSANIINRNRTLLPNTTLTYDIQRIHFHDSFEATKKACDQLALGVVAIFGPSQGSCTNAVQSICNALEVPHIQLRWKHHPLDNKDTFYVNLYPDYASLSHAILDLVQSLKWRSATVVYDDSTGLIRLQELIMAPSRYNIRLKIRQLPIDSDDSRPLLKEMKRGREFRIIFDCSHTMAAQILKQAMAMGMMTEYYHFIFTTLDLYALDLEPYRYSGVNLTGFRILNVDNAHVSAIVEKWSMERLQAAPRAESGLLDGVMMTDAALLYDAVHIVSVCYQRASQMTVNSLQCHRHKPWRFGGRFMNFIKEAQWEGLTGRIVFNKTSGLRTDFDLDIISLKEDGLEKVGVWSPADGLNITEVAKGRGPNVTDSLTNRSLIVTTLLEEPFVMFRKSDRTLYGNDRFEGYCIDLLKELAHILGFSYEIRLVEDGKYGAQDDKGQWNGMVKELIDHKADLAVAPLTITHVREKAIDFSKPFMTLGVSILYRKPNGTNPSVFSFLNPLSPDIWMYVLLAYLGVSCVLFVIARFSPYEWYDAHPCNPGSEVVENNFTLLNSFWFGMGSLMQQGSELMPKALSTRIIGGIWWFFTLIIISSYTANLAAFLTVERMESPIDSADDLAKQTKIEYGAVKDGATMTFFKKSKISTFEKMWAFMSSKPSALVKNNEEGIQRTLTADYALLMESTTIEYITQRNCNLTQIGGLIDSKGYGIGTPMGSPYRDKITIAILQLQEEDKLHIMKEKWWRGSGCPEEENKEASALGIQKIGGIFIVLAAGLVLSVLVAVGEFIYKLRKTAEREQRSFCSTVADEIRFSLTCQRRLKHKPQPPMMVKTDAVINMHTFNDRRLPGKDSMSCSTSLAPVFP
Chain of GluK1 (P22756 31-920 isoform P22756-4 limits assumed): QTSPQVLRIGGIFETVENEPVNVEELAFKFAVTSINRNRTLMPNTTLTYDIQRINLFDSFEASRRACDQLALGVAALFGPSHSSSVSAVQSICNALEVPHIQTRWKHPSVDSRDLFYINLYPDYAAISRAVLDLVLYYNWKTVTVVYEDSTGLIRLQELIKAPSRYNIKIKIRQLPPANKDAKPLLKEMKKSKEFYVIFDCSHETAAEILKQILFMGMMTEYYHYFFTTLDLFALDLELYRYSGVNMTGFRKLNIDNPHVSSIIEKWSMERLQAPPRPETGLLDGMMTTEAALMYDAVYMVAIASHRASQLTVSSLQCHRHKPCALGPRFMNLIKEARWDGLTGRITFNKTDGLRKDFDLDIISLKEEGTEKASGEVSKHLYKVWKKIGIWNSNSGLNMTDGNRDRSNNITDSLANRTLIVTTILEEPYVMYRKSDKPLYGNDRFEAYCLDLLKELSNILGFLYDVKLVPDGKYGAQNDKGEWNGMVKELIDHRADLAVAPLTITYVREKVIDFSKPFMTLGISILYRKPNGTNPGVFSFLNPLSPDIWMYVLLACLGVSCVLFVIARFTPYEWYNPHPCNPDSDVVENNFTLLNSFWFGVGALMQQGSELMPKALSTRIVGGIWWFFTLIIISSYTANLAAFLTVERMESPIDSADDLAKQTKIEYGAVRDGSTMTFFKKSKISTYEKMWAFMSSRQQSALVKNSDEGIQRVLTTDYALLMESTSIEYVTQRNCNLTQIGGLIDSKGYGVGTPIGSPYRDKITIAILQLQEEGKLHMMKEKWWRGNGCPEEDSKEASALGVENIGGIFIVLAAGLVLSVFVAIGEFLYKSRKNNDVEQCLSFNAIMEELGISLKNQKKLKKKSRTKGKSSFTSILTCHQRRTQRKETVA
Chain of GluK2 (P42260 32-908): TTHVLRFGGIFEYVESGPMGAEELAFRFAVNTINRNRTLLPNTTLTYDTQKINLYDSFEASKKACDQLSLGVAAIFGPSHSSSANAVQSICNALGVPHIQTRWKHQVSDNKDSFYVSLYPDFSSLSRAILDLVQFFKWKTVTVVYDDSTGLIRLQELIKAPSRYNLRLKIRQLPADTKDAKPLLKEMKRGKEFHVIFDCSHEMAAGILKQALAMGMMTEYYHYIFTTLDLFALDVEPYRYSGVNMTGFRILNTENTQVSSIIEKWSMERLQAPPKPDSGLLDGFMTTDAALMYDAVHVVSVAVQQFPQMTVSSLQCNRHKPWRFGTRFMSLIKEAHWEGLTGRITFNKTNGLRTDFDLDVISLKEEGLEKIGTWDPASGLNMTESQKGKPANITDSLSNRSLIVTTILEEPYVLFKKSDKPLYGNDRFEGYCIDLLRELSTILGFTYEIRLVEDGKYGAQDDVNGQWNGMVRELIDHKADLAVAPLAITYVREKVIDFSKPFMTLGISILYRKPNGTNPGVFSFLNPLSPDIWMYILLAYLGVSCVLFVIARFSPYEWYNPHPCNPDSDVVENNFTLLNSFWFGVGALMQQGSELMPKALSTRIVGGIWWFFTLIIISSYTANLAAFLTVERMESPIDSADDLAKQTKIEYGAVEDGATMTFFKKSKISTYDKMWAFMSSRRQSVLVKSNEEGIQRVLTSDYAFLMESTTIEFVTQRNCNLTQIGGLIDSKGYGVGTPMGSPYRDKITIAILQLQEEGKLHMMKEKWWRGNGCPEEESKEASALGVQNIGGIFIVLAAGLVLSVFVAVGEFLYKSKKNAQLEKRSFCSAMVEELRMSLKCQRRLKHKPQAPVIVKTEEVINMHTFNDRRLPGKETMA

GluK3 % specific binding (Table 5) (GluK3; [3H]KA, mean ± SD, ligand concentration not given) | GluK2 % specific binding (Table 5) (GluK2; [3H]KA) | GluK1 % specific binding (Table 5) (GluK1; [3H]NF608, mean ± SD, ligand concentration not given) | SMILES | NMDA pKi with SEM (in brackets) (native NMDA receptors) | Ki (native NMDA receptors) | Ki (GluK3; [1]) | AMPA pIC50 with SEM (in brackets) (native AMPA receptors) | IC50 (native AMPA receptors) | Ki (GluK2; [2]) | KA IC50, native iGluRs (synaptosomes) (native KA receptors) | KA pIC50 with SEM (in brackets) (native KA receptors) | Ki (GluK3) | Ki (GluK2) | Ki (GluK1)
 |  |  | Cl.Cl.Nc1cc(C(=O)O)cc([C@H]2CCN[C@@H]2C(=O)O)c1 (racemic) [(±)-5j, (±)-2,3-trans-(3-Amino-5-carboxyphenyl)pyrrolidine-2-carboxylic acid dihydrochloride] | 4.87±0.05 | 14 µM | 19.3 ± 0.9 µM | 4.29±0.07 | 52 µM | > 100 µM | 86 µM | 4.07±0.04 |  |  | 
 |  |  | Cc1ccc(S(=O)(=O)Nc2cc(C(=O)O)cc([C@H]3CCN[C@@H]3C(=O)O)c2)cc1.Cl (racemic) [(±)-5k, (±)-2,3-trans-(3-Carboxy-5-((4-methylphenyl)sulfonamido)phenyl)pyrrolidine-2-carboxylic acid hydrochloride] | 4.82±0.03 | 15 µM | 10.9 ± 0.5 µM | 4.65±0.09 | 23 µM | 19 µM | >100 µM |  |  |  | 
 |  |  | Cl.O=C(O)c1cc(NS(=O)(=O)c2ccccn2)cc([C@H]2CCN[C@@H]2C(=O)O)c1 (racemic) [(±)-5l, (±)-2,3-trans-3-(3-Carboxy-5-(pyridine-2-sulfonamido)phenyl)pyrrolidine-2-carboxylic acid hydrochloride] | 4.46±0.08 | 36 µM | 14 ± 0.9 µM | 4.57±0.04 | 27 µM | ~100 µM | >100 µM |  |  |  | 
 |  |  | Cl.O=C(O)c1cc(NC(=O)c2ccccc2)cc([C@H]2CCN[C@@H]2C(=O)O)c1 (racemic) [(±)-5m, (±)-2,3-trans-3-(3-Benzamido-5-carboxyphenyl)pyrrolidine-2-carboxylic acid hydrochloride] | 5.16±0.04 | 6.9 µM | 3.95 ± 0.2 µM | 4.63±0.04 | 24 µM | ~100 µM | 16 µM | 4.81±0.03 |  |  | 
 |  |  | Cl.O=C(O)c1cc(Br)cc([C@H]2CCN[C@@H]2C(=O)O)c1 [5b, (2S,3R)-3-(3-Bromo-5-carboxyphenyl)pyrrolidine-2-carboxylic acid hydrochloride] | 5.63 ±0.05 | 2.4 µM |  | 4.60 ± 0.04 | 26 µM |  | 10 µM | 4.99 ± 0.04 | 2.42 ± 0.11 µM | > 100 µM | 5.88 ± 0.6 µM
 |  |  | Cl.O=C(O)c1cc([C@H]2CCN[C@@H]2C(=O)O)cc(Br)c1Cl [6a, (2S,3R)-3-(3-Bromo-5-carboxy-4-chlorophenyl)pyrrolidine-2-carboxylic acid hydrochloride] |  | 1 to 10 µM |  |  | > 100 µM |  | >100 µM |  | ≥ 100 µM | ≥ 100 µM | ≥ 100 µM
83 ± 6% | 99 ± 6% | 50 ± 6% | CNCC[C@@H]1CN[C@H](C(=O)O)[C@H]1c1cccc(C(=O)O)c1 [9b, (2S,3R,4S)-3-(3-Carboxyphenyl)-4-(2-(methylamino)ethyl)pyrrolidine-2-carboxylic acid] |  | > 100 µM |  | 4.16 ± 0.02 | 69 µM |  | >100 µM |  | > 100 µM | > 100 µM | ~10 µM
 | 86 ± 6% |  | O=C(O)c1cccc([C@H]2[C@H](CCNCc3ccccc3)CN[C@@H]2C(=O)O)c1 [9c, (2S,3R,4S)-4-(2-(Benzylamino)ethyl)-3-(3-carboxyphenyl)pyrrolidine-2-carboxylic acid] |  | > 100 µM |  | 4.83 ± 0.05 | 15 µM |  |  |  | 2.46 ± 0.54 µM | > 100 µM | 2.98 ± 0.96 µM
